Measurements reported in ChEMBL document CHEMBL1765048 (J Med Chem, 2011).
Active and inactive are the calls of the source. The rule behind the calls is not given here.

Legend:
D(2) dopamine receptor [1] = target: T1, D(2) dopamine receptor (Homo sapiens, UniProt P14416); assay: Displacement of [3H]spiperone from human dopamine D2long receptor expressed in CHO cells after 60 mins; type: cell-based
Summary of the method: (§1)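 Incubated 60 min at 37 °C in sodium-free buffer: 50 mM Tris-HCl, 1 mM EDTA, 5 mM MgCl2, 0.1 mM DTT, bacitracin, trypsin inhibitor, pH 7.4. Ki by Cheng-Prusoff; 3-9 experiments in triplicate.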

Homo sapiens = species: Homo sapiens; assay: Selectivity ratio of Ki for human dopamine D3 receptor V2.61F mutant to Ki for wild type human dopamine D3 receptor
D(2) dopamine receptor [2] = target: T1, D(2) dopamine receptor; assay: Displacement of [3H]7-OH-DPAT from human dopamine D2long receptor expressed in CHO cells after 60 mins; type: cell-based
Summary of the method: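 CHO membranes stably expressing D2long (200 μg protein/well) incubated with 1.0 nM [3H]7-OH-DPAT for 60 min at 37 °C. […] Ki from Cheng-Prusoff; 3-8 experiments in triplicate.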

D(3) dopamine receptor [3] = target: T2, D(3) dopamine receptor (Homo sapiens, UniProt P35462); assay: Displacement of [3H]spiperone from wild type human dopamine D3 receptor expressed in HEK293 cells after 60 mins; type: cell-based
T2 sequence (P35462 whole entry): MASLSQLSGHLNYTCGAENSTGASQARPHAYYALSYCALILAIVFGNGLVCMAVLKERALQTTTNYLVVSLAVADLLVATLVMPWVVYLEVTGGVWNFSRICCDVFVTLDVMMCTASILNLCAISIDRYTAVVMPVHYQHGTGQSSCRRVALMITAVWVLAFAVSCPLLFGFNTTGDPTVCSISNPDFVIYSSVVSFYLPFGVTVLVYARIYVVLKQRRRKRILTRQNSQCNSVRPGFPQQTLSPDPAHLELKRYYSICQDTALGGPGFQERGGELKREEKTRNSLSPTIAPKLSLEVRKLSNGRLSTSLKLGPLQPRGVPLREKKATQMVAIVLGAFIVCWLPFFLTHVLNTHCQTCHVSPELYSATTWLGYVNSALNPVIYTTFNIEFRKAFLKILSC
Summary of the method: (§2)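 Membranes from HEK293 cells transiently transfected with wild-type or mutant D3 were harvested at 48 h. KD and Bmax were set by [3H]spiperone saturation. Competition at 20-200 μg/mL protein for 1 h at 37 °C, ended by filtration on PEI-soaked GF/B filters, then scintillation counting. Ki by Cheng-Prusoff as mean ± SEM of 3-12 experiments in triplicate.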

D(3) dopamine receptor [4] = target: D(3) dopamine receptor (Homo sapiens, UniProt P35462, D110E); assay: Displacement of [3H]spiperone from human dopamine D3 receptor D3.32E mutant expressed in HEK293 cells after 60 mins; type: cell-based; summary of the method: as §2
D(3) dopamine receptor (Homo sapiens, UniProt P35462, D110E), sequence (P35462 as listed by the source D110E): as the sequence (P35462 whole entry) above, with G9S, D110E counted along it

D(3) dopamine receptor [5] = target: T2, D(3) dopamine receptor; assay: Displacement of [3H]spiperone from human dopamine D3 receptor expressed in CHO cells after 60 mins; type: cell-based; summary of the method: as §1
D(3) dopamine receptor [6] = target: D(3) dopamine receptor (Homo sapiens, UniProt P35462, V87F); assay: Displacement of [3H]spiperone from human dopamine D3 receptor V2.61F mutant expressed in HEK293 cells after 60 mins; type: cell-based; summary of the method: as §2
D(3) dopamine receptor (Homo sapiens, UniProt P35462, V87F), sequence (P35462 as listed by the source V87F): as the sequence (P35462 whole entry) above, with G9S, V87F counted along it

D(3) dopamine receptor [7] = target: T2, D(3) dopamine receptor; assay: Displacement of [3H]spiperone from human dopamine D3 receptor S5.42A mutant expressed in HEK293 cells after 60 mins; type: cell-based; summary of the method: as §2
D(3) dopamine receptor [8] = target: D(3) dopamine receptor (Homo sapiens, UniProt P35462, S196A); assay: Displacement of [3H]spiperone from human dopamine D3 receptor S5.46A mutant expressed in HEK293 cells after 60 mins; type: cell-based; summary of the method: as §2
D(3) dopamine receptor (Homo sapiens, UniProt P35462, S196A), sequence (P35462 as listed by the source S196A): as the sequence (P35462 whole entry) above, with G9S, S196A counted along it

D(3) dopamine receptor [9] = target: T2, D(3) dopamine receptor; assay: Displacement of [3H]7-OH-DPAT from human dopamine D3 receptor expressed in CHO cells after 60 mins; type: cell-based
D(3) dopamine receptor [10] = target: T2, D(3) dopamine receptor; assay: Displacement of [3H]spiperone from human dopamine D3 receptor H6.55A mutant expressed in HEK293 cells after 60 mins
D(3) dopamine receptor [11] = target: T2, D(3) dopamine receptor; assay: Agonist activity at human dopamine D3 receptor expressed in HEK293 cells co-expressing Galphao1 assessed as incorporation of [35S]GTPgammaS into Galphao1 after 30 mins by scintillation counting; type: functional, cell-based
Summary of the method: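 Membranes from HEK293 cells transiently transfected with D3 plus PTX-insensitive Gαo; expression 1100 fmol/mg. Buffer: 20 mM Hepes, 10 mM MgCl2, 100 mM NaCl, 70 mg/L saponin, pH 7.4. Membranes at 30-50 μg/mL, with compound and 10 μM GDP, preincubated 30 min at 37 °C. Then 0.10 nM [35S]GTPγS added for 30 min at 37 °C. Filtration, scintillation counting.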

D(1A) dopamine receptor = D(1A) dopamine receptor (Sus scrofa, UniProt P50130); assay: Displacement of [3H]SCH23390 from dopamine D1 receptor in porcine cerebral cortex after 60 mins; type: tissue-based
D(1A) dopamine receptor, sequence (P50130 whole entry): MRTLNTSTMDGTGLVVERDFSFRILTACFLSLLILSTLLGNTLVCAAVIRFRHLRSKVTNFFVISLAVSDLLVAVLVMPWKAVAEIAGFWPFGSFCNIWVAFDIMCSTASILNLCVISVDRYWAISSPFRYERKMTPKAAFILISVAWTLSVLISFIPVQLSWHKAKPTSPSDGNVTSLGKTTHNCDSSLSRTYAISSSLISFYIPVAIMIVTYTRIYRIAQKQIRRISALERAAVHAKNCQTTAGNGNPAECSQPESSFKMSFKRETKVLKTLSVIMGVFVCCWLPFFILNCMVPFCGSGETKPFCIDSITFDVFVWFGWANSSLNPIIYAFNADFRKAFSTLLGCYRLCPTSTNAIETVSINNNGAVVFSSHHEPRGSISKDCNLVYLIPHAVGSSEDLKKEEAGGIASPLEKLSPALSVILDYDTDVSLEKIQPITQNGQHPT

[12] = Displacement of [3H]prazosin from adrenergic alpha1 receptor in porcine cerebral cortex after 60 mins; type: tissue-based, Sus scrofa
D(2) dopamine receptor [13] = target: T1, D(2) dopamine receptor; assay: Displacement of [3H]spiperone from human dopamine D2short receptor expressed in CHO cells after 60 mins; type: cell-based; summary of the method: as §1
D(4) dopamine receptor = target: T3, D(4) dopamine receptor (Homo sapiens, UniProt P21917); assay: Displacement of [3H]spiperone from human dopamine D4.4 receptor expressed in CHO cells after 60 mins; type: cell-based; summary of the method: as §1
T3 sequence (P21917 whole entry): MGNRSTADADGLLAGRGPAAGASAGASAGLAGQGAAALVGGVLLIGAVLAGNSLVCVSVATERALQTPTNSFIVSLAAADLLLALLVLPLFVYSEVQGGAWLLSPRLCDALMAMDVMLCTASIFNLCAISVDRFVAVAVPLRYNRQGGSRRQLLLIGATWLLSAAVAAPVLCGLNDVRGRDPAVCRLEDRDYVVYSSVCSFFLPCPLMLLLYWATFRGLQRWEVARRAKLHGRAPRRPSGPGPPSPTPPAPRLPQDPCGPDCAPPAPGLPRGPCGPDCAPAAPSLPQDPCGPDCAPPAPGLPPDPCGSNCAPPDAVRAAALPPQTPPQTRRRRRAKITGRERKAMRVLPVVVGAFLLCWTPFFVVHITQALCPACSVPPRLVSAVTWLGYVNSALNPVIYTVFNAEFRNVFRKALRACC

D(2) dopamine receptor [14] = target: T1, D(2) dopamine receptor; assay: Antagonist activity at human dopamine D2long receptor expressed in CHO cells assessed as inhibition of forskolin-induced cAMP accumulation by bioluminescence assay; type: functional, cell-based
Summary of the method: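 CHO cells stably expressing D2long, seeded at 5000 cells/well 24 h before assay and washed with PBS. Compounds added with 20 μM forskolin in serum-free medium containing 500 μM IBMX and 100 μM Ro 20-1724, pH 7.4, for 15 min at 25 °C. cAMP read by cAMP-Glo luminescence (PKA kinase reaction, then Kinase-Glo).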

D(2) dopamine receptor [15] = target: T1, D(2) dopamine receptor; assay: Agonist activity at human dopamine D2long receptor expressed in HEK293 cells co-expressing Galphai2 assessed as incorporation of [35S]GTPgammaS into Galphai2 after 30 mins by scintillation counting; type: functional, cell-based
Summary of the method: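 Membranes from HEK293 cells transiently co-transfected with D2long and PTX-insensitive Gαi2 (receptor 4900 ± 440 fmol/mg), harvested 48 h post-transfection. Buffer: 20 mM Hepes, 10 mM MgCl2, 100 mM NaCl, 70 mg/L saponin, pH 7.4. Membranes (30-50 μg/mL protein), compound and 10 μM GDP preincubated 30 min at 30 °C, then 0.10 nM [35S]GTPγS added for 75 min at 30 °C. Reaction stopped by filtration and bound counts read.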

D(2) dopamine receptor [16] = target: T1, D(2) dopamine receptor; assay: Agonist activity at human dopamine D2long receptor expressed in CHO cells assessed as increase of forskolin-induced cAMP accumulation by bioluminescence assay
D(3) dopamine receptor [17] = target: T2, D(3) dopamine receptor; assay: Agonist activity at human dopamine D3 receptor expressed in CHO cells assessed as induction of [3H]thymidine incorporation after 2 hrs; type: functional, cell-based
Summary of the method: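 CHO dhfr- cells stably expressing D3 receptor labeled with 0.02 μCi [3H]thymidine per well (specific activity […]) for 2 h after stimulation with compound. […] Operational model used to estimate τ.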

D(2) dopamine receptor [18] = target: T1, D(2) dopamine receptor; assay: Agonist activity at human dopamine D2long receptor expressed in HEK293 cells co-expressing Galphao1 assessed as incorporation of [35S]GTPgammaS into Galphao1 after 30 mins by scintillation counting; type: functional, cell-based
Summary of the method: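 Membranes from HEK293 cells transiently co-transfected with D2long and PTX-insensitive Gαo (receptor 1500 ± 50 fmol/mg), harvested 48 h post-transfection. Buffer: 20 mM Hepes, 10 mM MgCl2, 100 mM NaCl, 70 mg/L saponin, pH 7.4. Membranes (30-50 μg/mL protein), compound and 10 μM GDP preincubated 30 min at 37 °C, then 0.10 nM [35S]GTPγS added for 30 min at 37 °C. Reaction stopped by filtration and bound counts read.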

D(2) dopamine receptor [19] = target: T1, D(2) dopamine receptor; assay: Agonist activity at human dopamine D2long receptor expressed in CHO cells assessed as induction of [3H]thymidine incorporation after 2 hrs

T1 sequence (P14416 whole entry): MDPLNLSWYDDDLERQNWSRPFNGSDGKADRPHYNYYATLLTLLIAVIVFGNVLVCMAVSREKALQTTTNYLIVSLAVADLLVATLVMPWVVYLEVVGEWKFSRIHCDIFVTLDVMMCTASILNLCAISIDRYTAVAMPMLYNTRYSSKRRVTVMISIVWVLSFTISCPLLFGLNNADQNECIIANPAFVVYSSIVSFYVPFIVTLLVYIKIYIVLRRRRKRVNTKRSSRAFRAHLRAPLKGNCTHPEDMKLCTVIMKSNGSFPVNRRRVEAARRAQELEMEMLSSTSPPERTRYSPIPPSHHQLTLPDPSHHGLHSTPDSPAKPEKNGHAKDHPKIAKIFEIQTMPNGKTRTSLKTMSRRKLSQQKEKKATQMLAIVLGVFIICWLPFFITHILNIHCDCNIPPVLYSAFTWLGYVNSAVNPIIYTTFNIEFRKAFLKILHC

Compound | Ki (D(2) dopamine receptor [1]) | Ratio Ki (Homo sapiens) | Ki (D(2) dopamine receptor [2]) | Ki (D(3) dopamine receptor [3]) | Ki (D(3) dopamine receptor [4]) | Ki (D(3) dopamine receptor [5]) | Ki (D(3) dopamine receptor [6]) | Ki (D(3) dopamine receptor [7]) | Ki (D(3) dopamine receptor [8]) | Ki (D(3) dopamine receptor [9]) | Ki (D(3) dopamine receptor [10]) | Ki (D(1A) dopamine receptor) | Ki [12] | Ki (D(2) dopamine receptor [13]) | Ki (D(4) dopamine receptor) | further results
CCCN(CCCCNC(=O)c1ccc(-c2ccccc2)cc1)[C@@H]1CCn2nccc2C1 | 300 nM | 190 | 49 nM | 19 nM | 1400 nM | 15 nM | 3700 nM | 240 nM | 15 nM | 6.3 nM | 43 nM | – | – | – | – | EC50 (D(3) dopamine receptor [11]): 51 nM
CCCN(CCCCNC(=O)c1ccccc1)C1Cc2ccccc2C1 | – | 93 | – | 2.7 nM | – | – | 250 nM | – | – | – | – | – | – | – | – | –
CCCN(CCCCNC(=O)c1ccc(-c2ccccc2)cc1)C1CCn2ncc(Cl)c2C1 (centres undefined) | 100 nM | – | – | – | – | 0.59 nM | – | – | – | – | – | 3600 nM | 260 nM | 43 nM | 190 nM | –
CCCN(CCCCNC(=O)c1ccc(-c2ccccc2)cc1)C1CCn2nccc2C1 (racemic) | 150 nM | – | – | – | – | 0.71 nM | – | – | – | – | – | 6800 nM | 520 nM | 77 nM | 59 nM | –
CCCN(CCC)C1Cc2ccccc2C1 | – | 1.5 | – | 230 nM | – | – | 350 nM | – | – | – | – | – | – | – | – | –
CCCN(CCCCNC(=O)c1ccc(-c2ccccc2)cc1)C1Cc2cccn3ncc(c23)C1 (centres undefined) | 270 nM | – | – | – | – | 0.55 nM | – | – | – | – | – | 1800 nM | 86 nM | 240 nM | 230 nM | –
CCCN(CCCCNC(=O)c1ccc(-c2ccccc2)cc1)C1CCn2ncc(C=O)c2C1 (centres undefined) | 8400 nM | – | – | – | – | 39 nM | – | – | – | – | – | 23000 nM | 3800 nM | 4700 nM | 6300 nM | –
CCCN(CCC)[C@H]1CCn2nccc2C1 | 410 nM | 2.8 | 4.6 nM | 150 nM | 8100 nM | 31 nM | 420 nM | 840 nM | 45 nM | 14 nM | 420 nM | 53000 nM | 5100 nM | 270 nM | 380 nM | –
COc1ccccc1N1CCN(CCCCNC(=O)c2ccc(-c3ccccc3)cc2)CC1 | – | – | – | 0.9 nM | 790 nM | 0.22 nM | 180 nM | 2.8 nM | 0.16 nM | – | 0.58 nM | 570 nM | 5.6 nM | – | 27 nM | inhibition (D(2) dopamine receptor [14]): Active
CCCN(CCCCNC(C)=O)C1Cc2ccccc2C1 | – | 0.8 | – | 410 nM | – | – | 330 nM | – | – | – | – | – | – | – | – | –
CCCCC(=O)NCCCCN(CCC)C1Cc2ccccc2C1 | – | 17 | – | 44 nM | – | – | 760 nM | – | – | – | – | – | – | – | – | –
CCCN(CCC)[C@@H]1CCn2nccc2C1 | 55000 nM | – | 57000 nM | – | – | 2100 nM | – | – | – | 4300 nM | – | 68000 nM | 2900 nM | 53000 nM | 17000 nM | –
CCCN(CCCCNC(=O)c1ccc(-c2ccccc2)cc1)[C@H]1CCn2nccc2C1 | 5.3 nM | 2200 | 1 nM | 0.076 nM | 850 nM | 0.19 nM | 170 nM | 2.3 nM | 0.058 nM | 0.027 nM | 0.98 nM | – | – | – | – | EC50 (D(2) dopamine receptor [15]): 370 nM; EC50 (D(2) dopamine receptor [16]): 110 nM; EC50 (D(3) dopamine receptor [17]): 0.0028 nM; EC50 (D(2) dopamine receptor [18]): 26 nM; EC50 (D(2) dopamine receptor [19]): 0.51 nM; EC50 (D(3) dopamine receptor [11]): 0.056 nM
